Experimental data published in ChEMBL document CHEMBL1134104, “Novel alkylpolyamine analogues that possess both antitrypanosomal and antimicrosporidial activity” (Bioorg Med Chem Lett, 2001).

Legend:
Trypanosoma brucei [1] = test: In vitro growth inhibitory activity against Trypanosoma brucei strain K243 (As-10-3); type: functional, organism-based
Trypanosoma brucei [2] = test: In vitro growth inhibitory activity against Trypanosoma brucei strain K269; type: functional, organism-based
Trypanosoma brucei [3] = test: In vitro growth inhibitory activity against Trypanosoma brucei strain LAB110; type: functional, organism-based
Trypanosoma brucei [4] = test: In vitro growth inhibitory activity against Trypanosoma brucei strain K243; type: functional, organism-based
Encephalitozoon cuniculi [5] = test: In vitro growth inhibitory activity against Encephalitozoon cuniculi grown on RK-13 cells infected as a monolayer at concentration of 50 uM; type: functional
In short: (§1)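 RK-13 monolayers were infected with E. cuniculi, with 50–80% of control cells infected. Compound was added to duplicate wells for 7 days, and drug-containing medium was replaced on days 3 and 6. On day 8, cells were fixed overnight, Giemsa-stained and counted by inverted microscope at 400× in five confluent fields (240 cells/field). Percentage of infected cells was compared with untreated controls. Values came from three to five growth curves.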

Encephalitozoon cuniculi [6] = test: In vitro growth inhibitory activity against Encephalitozoon cuniculi grown on RK-13 cells infected as a monolayer at concentration of 250 uM; type: functional; in short: as §1
Encephalitozoon cuniculi [7] = test: In vitro growth inhibitory activity against Encephalitozoon cuniculi grown on RK-13 cells infected as a monolayer at concentration of 500 uM; type: functional; in short: as §1
Encephalitozoon cuniculi [8] = test: In vitro growth inhibitory activity against Encephalitozoon cuniculi grown on RK-13 cells infected as a monolayer; type: functional, organism-based; in short: as §1
Encephalitozoon cuniculi [9] = test: In vitro growth inhibitory activity against Encephalitozoon cuniculi grown on RK-13 cells infected as a monolayer at concentration of 100 uM; type: functional; in short: as §1

Compound | IC50 (Trypanosoma brucei [1]) | IC50 (Trypanosoma brucei [2]) | IC50 (Trypanosoma brucei [3]) | IC50 (Trypanosoma brucei [4]) | inhibition at 50 µM (Encephalitozoon cuniculi [5]) | inhibition at 250 µM (Encephalitozoon cuniculi [6]) | inhibition at 500 µM (Encephalitozoon cuniculi [7]) | IC50 (Encephalitozoon cuniculi [8]) | inhibition at 100 µM (Encephalitozoon cuniculi [9])
CCNCCCNCCCNCCCNCC [BIS(ETHYL)NORSPERMINE] | > 100 µM | > 100 µM | > 100 µM | > 100 µM | – | – | – | – | –
CCC(C)CNCCCNCCCCCCCNCCCNCC(C)CC (centres undefined) | 0.165 µM | – | 0.031 µM | 0.04 µM | 47% | – | – | – | –
C(CNCC1CCC1)CNCC1CCCC(CNCCCNCC2CCC2)C1 (centres undefined) | – | – | – | – | – | 100% | – | – | –
CCNCCCNCCCCCCCNCCCNC[C@@H](C)CC | 0.79 µM | – | 0.31 µM | 0.38 µM | – | – | – | – | –
CC[C@H](C)CNCCCNCCCCCCCNCCCN | – | – | – | – | – | – | 87% | – | –
c1ccc(-c2ccccc2CNCCCNCCCCCCCNCCCNCc2ccccc2-c2ccccc2)cc1 | 0.2 µM | 0.75 µM | 0.24 µM | 0.19 µM | – | – | – | 0.47 µM | –
CCNCCCNC1C=CC(N)CCC1 (centres undefined) | – | – | > 100 µM | > 100 µM | – | – | – | 36 µM | –
COc1ccccc1CNCCCNCCCCCCCNCCCNCc1ccccc1OC | 5.5 µM | 16.5 µM | 22 µM | 18.5 µM | 100% | – | – | – | –
C1CCCC(CNCCCNCC2CCCC(CNCCCNCC3CCCCCC3)C2)CC1 (centres undefined) | 2.15 µM | 1.71 µM | 3.25 µM | 14 µM | – | – | – | – | 100%
N[C@H]1C=CC(NCCCNCC2CC2)C1 (some centres undefined) | – | – | > 100 µM | > 100 µM | – | – | – | 204 µM | –
N[C@@H]1C=C[C@@H](NCCCNCC2CCCC(CNCCCN[C@H]3C=C[C@H](N)C3)C2)C1 (some centres undefined) | – | – | – | – | – | – | – | – | 100%
N[C@H]1C=CC(NCCCNCC2CCCCCC2)CCC1 (some centres undefined) | – | – | – | – | – | – | – | – | 76%
CCNCCCNCC1CCCC(N)CC1 (centres undefined) | – | – | > 100 µM | > 100 µM | – | – | – | 232 µM | –
c1ccc(CNCCCNCC2CCCC(CNCCCNCc3ccccc3)C2)cc1 (centres undefined) | 56 µM | 5.1 µM | 4.05 µM | 4.15 µM | – | – | – | – | 86%
C(CNCC1CC1)CNCC1CCCC(CNCCCNCC2CC2)C1 (centres undefined) | > 100 µM | > 100 µM | 73 µM | 81.5 µM | – | – | – | – | 100%
